Experiments:
[1] = Concentration which elicits cytotoxicity in 50% of uninfected human lymphocyte derived CEM cells; assay type: cell-based, CCRF-CEM; settings: uninfected CCRF-CEM cells, read-out: TC50 (the source's name)
Summary of the method: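 Cytotoxicity measured in uninfected human lymphocyte-derived CEM cells by XTT protocol.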

[2] = molecular target: Human immunodeficiency virus type 1 protease (Human immunodeficiency virus 1, UniProt Q72874); test: Activity of potent nonpeptidic inhibitor against protease
Summary of the method: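 Incubated with 40 µM His-Lys-Ala-Arg-Val-Leu-(p-NO₂-Phe)-Glu-Ala-Nle-Ser-NH₂ in 1.0% DMSO, pH 6.2 MES buffer (DTT, NaCl, EDTA, PEG 8000) for 60 min at 37 °C, then TFA quench. Substrate and product separated by reverse-phase HPLC, read at 220 nm. % control = conversion with inhibitor / conversion without × 100; IC50 derived.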

[3] = tested on: Human immunodeficiency virus 1; test: Effective concentration at which 50% of the HIV-IIIB-infected human lymphocyte-derived CEM cells protected from HIV-1 infection; settings: Human immunodeficiency virus 1, CCRF-CEM

| Compound | CC50 [1] [µM] | IC50 [2] [µM] | EC50 [3] [µM] |
| --- | --- | --- | --- |
| Cc1cc(SC2=C(O)OC(CCc3ccc(O)cc3)(C(C)C)CC2=O)c(C(C)(C)C)cc1NS(=O)(=O)c1cccnc1 (stereo unspecified) | > 100 | 0.0026 | 5.8 |
| Cc1cc(SC2=C(O)OC(CCc3ccc(O)cc3)(C(C)C)CC2=O)c(C(C)(C)C)cc1NS(C)(=O)=O (stereo unspecified) | > 100 | 0.004 | 5.3 |
| Cc1cc(SC2=C(O)OC(CCc3ccc(O)cc3)(C(C)C)CC2=O)c(C(C)(C)C)cc1NS(=O)(=O)N(C)C (stereo unspecified) | > 100 | 0.0036 | 1.7 |
| Cc1cc(SC2=C(O)OC(CCc3ccccc3)(C(C)C)CC2=O)c(C(C)(C)C)cc1N (stereo unspecified) | 69 | 0.0036 | 1.9 |
| Cc1cc(SC2=C(O)OC(CCc3ccccc3)(C(C)C)CC2=O)c(C(C)(C)C)cc1OS(=O)(=O)c1cccnc1 (stereo unspecified) | 65 | 0.014 | 4.6 |
| CCNS(=O)(=O)Nc1cc(C(C)(C)C)c(SC2=C(O)OC(CCc3ccccc3)(C(C)C)CC2=O)cc1C (stereo unspecified) | 77 | 0.0033 | 1.2 |
| Cc1cc(SC2=C(O)OC(C)(CCc3ccc(O)cc3)CC2=O)c(C(C)(C)C)cc1N (stereo unspecified) | > 100 | 0.013 | 3.7 |
| Cc1cc(SC2=C(O)OC(CCc3ccc(O)cc3)(C(C)C)CC2=O)c(C(C)(C)C)cc1NS(=O)(=O)c1ccc(C(F)(F)F)cc1 (stereo unspecified) | 66 | 0.0183 | 1.1 |
| Cc1cc(SC2=C(O)OC(CCc3ccc(O)cc3)(C(C)C)CC2=O)c(C(C)(C)C)cc1NS(=O)(=O)c1cccs1 (stereo unspecified) | > 100 | 0.0087 | 1.8 |
| Cc1cc(SC2=C(O)OC(C)(CCc3ccc(O)cc3)CC2=O)c(C(C)(C)C)cc1NS(=O)(=O)c1ccc(Cl)cc1 (stereo unspecified) | 71 | 0.0035 | 3.9 |
| Cc1cc(SC2=C(O)OC(C)(CCc3ccc(O)cc3)CC2=O)c(C(C)(C)C)cc1NS(=O)(=O)c1ccccc1 (stereo unspecified) | > 100 | 0.0015 | 5.2 |
| Cc1cc(SC2=C(O)OC(C)(CCc3ccc(O)cc3)CC2=O)c(C(C)(C)C)cc1NS(=O)(=O)c1ccc(F)cc1 (stereo unspecified) | 93 | 0.0037 | 5.6 |
| Cc1cc(SC2=C(O)OC(CCc3ccccc3)(C(C)C)CC2=O)c(C(C)(C)C)cc1NS(=O)(=O)c1cccs1 (stereo unspecified) | 61 | 0.0036 | 2.1 |
| Cc1cc(SC2=C(O)OC(C)(CCc3ccc(O)cc3)CC2=O)c(C(C)(C)C)cc1NS(C)(=O)=O (stereo unspecified) | > 100 | 0.0097 | 19 |
| Cc1cc(SC2=C(O)OC(C)(CCc3ccc(O)cc3)CC2=O)c(C(C)(C)C)cc1OS(=O)(=O)c1ccccc1 (stereo unspecified) | 82 | 0.0098 | 12 |
| Cc1cc(SC2=C(O)OC(CCc3ccc(O)cc3)(C3CC3)CC2=O)c(C(C)(C)C)cc1NS(=O)(=O)c1ccccc1 (stereo unspecified) | 76 | 0.0036 | 2.4 |
| Cc1cc(SC2=C(O)OC(CCc3ccc(O)cc3)(C(C)C)CC2=O)c(C(C)(C)C)cc1OS(=O)(=O)c1ccc(F)cc1 (stereo unspecified) | 66 | 0.0096 | 0.8 |
| CCNS(=O)(=O)Nc1cc(C(C)(C)C)c(SC2=C(O)OC(CCc3ccc(O)cc3)(C(C)C)CC2=O)cc1C (stereo unspecified) | > 100 | 0.0017 | 3.3 |
| Cc1cc(SC2=C(O)OC(CCc3ccc(O)cc3)(C(C)C)CC2=O)c(C(C)(C)C)cc1NS(=O)(=O)c1ccc(F)cc1 (stereo unspecified) | 66 | 0.0041 | 1.8 |
| Cc1cc(SC2=C(O)OC(CCc3ccccc3)(C(C)C)CC2=O)c(C(C)(C)C)cc1NS(=O)(=O)Cn1ccnc1 (stereo unspecified) | > 100 | 0.0019 | 4.2 |
| Cc1cc(SC2=C(O)OC(CCc3ccc(O)cc3)(C(C)C)CC2=O)c(C(C)(C)C)cc1OS(=O)(=O)c1ccccc1 (stereo unspecified) | 66 | 0.0104 | 1.6 |
| Cc1cc(SC2=C(O)OC(CCc3ccccc3)(C(C)C)CC2=O)c(C(C)(C)C)cc1OS(=O)(=O)Cn1ccnc1 (stereo unspecified) | 66 | 0.003 | 1.1 |

Reference: ChEMBL document CHEMBL1132961 (J Med Chem, 2000)
